Measured values from ChEMBL document CHEMBL1828517, “Synthesis, evaluation and application of polycyclic fluorescent analogues as N-methyl-D-aspartate receptor and voltage gated calcium channel ligands” (Eur J Med Chem, 2011).
Activity calls are given as the source filed them. The rule behind the calls is not given here.

Test system: not listed separately
Assay: Antagonist activity at voltage gated calcium channel in Sprague-Dawley rat striatal synaptoneurosomes assessed as inhibition of KCl-induced calcium flux at 100 uM by spectrofluorimetric analysis relative to control
Format: functional
Method in brief: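 Rat synaptoneurosomes loaded with Fura-2 AM (5 μM final, 10 min, 37 °C) in Krebs-HEPES pH 7.4. Compounds at 100 μM (0.1% DMSO) are preincubated 5 min at 37 °C. Depolarization is done at 10 s with KCl (140 mM) solution. Baseline is subtracted from peak fluorescence, the KCl-induced rise is taken as 100%, and inhibition is expressed relative to it.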
With `O=[N+]([O-])c1ccc(NCCCNC23CC4CC(CC(C4)C2)C3)c([N+](=O)[O-])c1` the “inhibition (INH)” value was 88.5%.
With `O=C(NCCCNC12CC3CC(CC(C3)C1)C2)c1cc2ccccc2oc1=O` the “inhibition (INH)” value was 67.99%.
With `CN(C)c1cccc2c(S(=O)(=O)NCCCNC34CC5CC(CC(C5)C3)C4)cccc12` the “inhibition (INH)” value was 36.74%.
In the case of `OC12C3C4CC5C6C4C1C6C1(OCCCN21)C53` (configuration not stated), the “inhibition (INH)” value is reported as 87.24%.
For `O=C(OC12C3C4CC5C6C4C1C6C1(OCCCN12)C53)c1n[nH]c2ccccc12` (configuration not stated), the “inhibition (INH)” value was 83.62%.
In the case of `CNc1ccccc1C(=O)OC12C3C4CC5C6C4C1C6C1(OCCCN12)C53` (configuration not stated), the “inhibition (INH)” value is reported as 84.79%.
In the case of `CNc1ccccc1C(=O)NCCCNC12CC3CC(CC(C3)C1)C2`, the “inhibition (INH)” value is reported as 87.91%.
For `O=C(NCCCNC12CC3CC(CC(C3)C1)C2)c1n[nH]c2ccccc12`, the “inhibition (INH)” value was 86.91%.
`NCCCNC12CC3CC(CC(C3)C1)C2` showed an inhibition (INH) of 89.3%.
With `N#Cc1c2ccccc2cn1CCCNC12CC3CC(CC(C3)C1)C2` the “inhibition (INH)” value was 45.92%.

Target: T1, Glutamate NMDA receptor (Rattus norvegicus) (UniProt P35439+Q00959+Q00960+Q00961+Q62645+Q8VHN2+Q9R1M7)
Assay: Antagonist activity at NMDA receptor in Sprague-Dawley rat striatal synaptoneurosomes assessed as inhibition of NMDA/glycine-induced calcium flux at 100 uM by spectrofluorimetric analysis relative to control
Format: functional
Method in brief: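 Male Sprague-Dawley rat brain synaptoneurosomes are loaded with Mag-Fura-2/Fura-2 AM (5 μM final) for 10 min at 37 °C and resuspended in Krebs-HEPES pH 7.4. Compounds at 100 μM (0.1% DMSO final) are preincubated 5 min at 37 °C. NMDA (100 μM) plus glycine (100 μM) is added at 10 s and ratiometric fluorescence is read. Results are % of the DMSO control, 3 preparations × 3 determinations.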
`O=C(NC12CC3CC(CC(C3)C1)C2)c1n[nH]c2ccccc12` showed an inhibition of 16%.
With `CNc1ccccc1C(=O)NC12CC3CC(CC(C3)C1)C2` the inhibition was “inactive”.
With `O=[N+]([O-])c1ccc(NC23CC4CC(CC(C4)C2)C3)c([N+](=O)[O-])c1` the inhibition was 19.2%.
In the case of `N#Cc1c2ccccc2cn1C12CC3CC(CC(C3)C1)C2`, the inhibition is reported as 16%.
Work on `O=[N+]([O-])c1ccc(NCCCNC23CC4CC(CC(C4)C2)C3)c([N+](=O)[O-])c1` yielded an inhibition of 23.4%.
In the case of `O=C(NCCCNC12CC3CC(CC(C3)C1)C2)c1cc2ccccc2oc1=O`, the inhibition is reported as 13.2%.
For `O=C(NC12CC3CC(CC(C3)C1)C2)c1cc2ccccc2oc1=O`, the inhibition was 20.3%.
In the case of `N#CCCNC12CC3CC(CC(C3)C1)C2`, the inhibition is reported as 19.3%.
`CN(C)c1cccc2c(S(=O)(=O)NCCCNC34CC5CC(CC(C5)C3)C4)cccc12` gave an inhibition of 37%.
`OC12C3C4CC5C6C4C1C6C1(OCCCN21)C53` (configuration not stated) showed an inhibition of 22.7%.
Molecule `O=C(OC12C3C4CC5C6C4C1C6C1(OCCCN12)C53)c1n[nH]c2ccccc12` (configuration not stated) has an inhibition of 13.6%.
With `CNc1ccccc1C(=O)OC12C3C4CC5C6C4C1C6C1(OCCCN12)C53` (configuration not stated) the inhibition was 12%.
In the case of `CNc1ccccc1C(=O)NCCCNC12CC3CC(CC(C3)C1)C2`, the inhibition is reported as 12%.
For `O=C(NCCCNC12CC3CC(CC(C3)C1)C2)c1n[nH]c2ccccc12`, the inhibition was “inactive”.
Molecule `CN(C)c1cccc2c(S(=O)(=O)NC34CC5CC(CC(C5)C3)C4)cccc12` has an inhibition of 21.9%.
`NCCCNC12CC3CC(CC(C3)C1)C2` gave an inhibition of 9.01%.
Work on `N#Cc1c2ccccc2cn1CCCNC12CC3CC(CC(C3)C1)C2` yielded an inhibition of 13.6%.

Target: Glutamate NMDA receptor
Assay: Antagonist activity at NMDA receptor in Sprague-Dawley rat striatal synaptoneurosomes assessed as inhibition of NMDA/glycine-induced calcium flux by spectrofluorimetric analysis
Format: functional
Method in brief: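 Fura-2 AM-loaded rat synaptoneurosomes in Krebs-HEPES pH 7.4 at 37 °C. Compound is preincubated 5 min at log-spaced concentrations. Calcium influx is triggered with NMDA (100 μM) plus glycine (100 μM) and measured by ratiometric spectrofluorimetry. The concentration-response is fitted to a four-parameter logistic equation; 3 preparations × 3 determinations.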
Molecule `CN(C)c1cccc2c(S(=O)(=O)NCCCNC34CC5CC(CC(C5)C3)C4)cccc12` has an IC50 of 270 nM.

Target: T1, Glutamate NMDA receptor (Rattus norvegicus)
Assay: Binding affinity to NMDA receptor in Sprague-Dawley rat striatal synaptoneurosomes at 100 uM after 30 mins by competition binding assay in presence of MK-801
Format: protein-complex assay
Method in brief: (§1)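 Unloaded rat synaptoneurosomes (0.6 mg/ml) are resuspended in Krebs-HEPES at 37 °C and given the fluorescent ligand (100 μM) alone or with a competitor at 100 μM (DMSO <0.1%). NMDA (100 μM) plus glycine (100 μM) is added, followed by 30 min at 37 °C. The pellet is washed and resuspended, and fluorescence is read at 324/455 nm. Results are % of ligand-alone intensity; n = 9.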
For `CN(C)c1cccc2c(S(=O)(=O)NCCCNC34CC5CC(CC(C5)C3)C4)cccc12`, the inhibition was “inactive”.

Target: T1, Glutamate NMDA receptor (Rattus norvegicus)
Assay: Binding affinity to NMDA receptor in Sprague-Dawley rat striatal synaptoneurosomes at 100 uM after 30 mins by competition binding assay in presence of amantadine
Format: protein-complex assay
Method in brief: as §1
In the case of `CN(C)c1cccc2c(S(=O)(=O)NCCCNC34CC5CC(CC(C5)C3)C4)cccc12`, the inhibition is reported as “inactive”.

Target: T1, Glutamate NMDA receptor (Rattus norvegicus)
Assay: Binding affinity to NMDA receptor in Sprague-Dawley rat striatal synaptoneurosomes at 100 uM after 30 mins by competition binding assay in presence of NGP1-01
Format: protein-complex assay
Method in brief: as §1
For `CN(C)c1cccc2c(S(=O)(=O)NCCCNC34CC5CC(CC(C5)C3)C4)cccc12`, the inhibition was “inactive”.

Test system: Glutamate NMDA receptor (Rattus norvegicus)
Assay: Antagonist activity at NMDA receptor in Sprague-Dawley rat striatal synaptoneurosomes assessed as inhibition of NMDA/glycine-induced calcium flux at 100 uM by spectrofluorimetric analysis relative to control
With `O=C(NC12CC3CC(CC(C3)C1)C2)c1n[nH]c2ccccc12` the “inhibition (INH)” value was 83.7%.
For `O=[N+]([O-])c1ccc(NCCCNC23CC4CC(CC(C4)C2)C3)c([N+](=O)[O-])c1`, the “inhibition (INH)” value was 76.59%.
With `O=C(NCCCNC12CC3CC(CC(C3)C1)C2)c1cc2ccccc2oc1=O` the “inhibition (INH)” value was 86.77%.
In the case of `CN(C)c1cccc2c(S(=O)(=O)NCCCNC34CC5CC(CC(C5)C3)C4)cccc12`, the “inhibition (INH)” value is reported as 62.97%.
For `OC12C3C4CC5C6C4C1C6C1(OCCCN21)C53` (configuration not stated), the “inhibition (INH)” value was 77.29%.
For `O=C(OC12C3C4CC5C6C4C1C6C1(OCCCN12)C53)c1n[nH]c2ccccc12` (configuration not stated), the “inhibition (INH)” value was 77.89%.
For `CNc1ccccc1C(=O)OC12C3C4CC5C6C4C1C6C1(OCCCN12)C53` (configuration not stated), the “inhibition (INH)” value was 86.41%.
In the case of `CNc1ccccc1C(=O)NCCCNC12CC3CC(CC(C3)C1)C2`, the “inhibition (INH)” value is reported as 88.02%.
With `O=C(NCCCNC12CC3CC(CC(C3)C1)C2)c1n[nH]c2ccccc12` the “inhibition (INH)” value was 95.19%.
For `NCCCNC12CC3CC(CC(C3)C1)C2`, the inhibition (INH) was 91%.
In the case of `N#Cc1c2ccccc2cn1CCCNC12CC3CC(CC(C3)C1)C2`, the “inhibition (INH)” value is reported as 86.41%.
